Among the data in ChEMBL document CHEMBL1123266, “Antibacterial activity of phosphono dipeptides related to alafosfalin” (J Med Chem, 1986) are IC50 and MIC values, retold here.

Molecules are shown by their SMILES. Converted amounts (≈) assume the structure as drawn.

For test [1], the system named is Bacillus subtilis. The experiment in a line: Concentration (IC50) to inhibit the growth of Bacillus subtilis. Type of test: functional, organism-based. The gist of the method:
(§1)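 Broth dilution in a defined liquid peptide medium lacking antagonists of small peptide mimetics. Inocula were overnight cultures grown in this medium at 37 °C and diluted to about 4 × 10^6 cfu/mL. Compound was tested as a doubling dilution series, final 0.065–512 μg/mL, incubated overnight at 37 °C. Turbidity was read, and IC50 is the concentration reducing 24-h growth to 50% of control.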

For test [2], the system named is Escherichia coli. The experiment in a line: Minimum inhibitory concentration (MIC) to control the growth of Escherichia coli strain PCM 2057. Type of test: functional. The gist of the method:
(§2)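 Doubling dilutions of compound were made in a defined liquid peptide medium free of peptide-mimetic antagonists, final 0.065–512 μg/mL. The inoculum was an overnight 37 °C culture diluted to about 4 × 10^6 cfu/mL, incubated overnight at 37 °C. Non-turbid samples were subcultured (0.1 mL) onto solid peptide-medium agar and incubated overnight at 37 °C to assign MIC.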

The subject of test [3] is Escherichia coli. The experiment in a line: Concentration (IC50) to inhibit the growth of Escherichia coli. Type of test: functional, organism-based. The gist of the method:
as §1

For test [4], the system named is Klebsiella aerogenes. The experiment in a line: Concentration (IC50) to inhibit the growth of Klebsiella aerogenes. It is filed as functional, organism-based. The gist of the method:
as §1

Test [5] has as its system Klebsiella aerogenes. Nature of the test: Minimum inhibitory concentration (MIC) to control the growth of Klebsiella aerogenes strain PCM 2063. It is filed as functional. The gist of the method: as §2
The test system of test [6] is Staphylococcus aureus. Nature of the test: Concentration (IC50) to inhibit the growth of Staphylococcus aureus. It is filed as functional, organism-based. The gist of the method: as §1
Test [7] concerns Staphylococcus aureus. The experiment in a line: Minimum inhibitory concentration (MIC) to control the growth of Staphylococcus aureus strain PCM 2054. Type of test: functional. The gist of the method:
as §2

For test [8], the system named is Serratia marcescens. The experiment in a line: Concentration (IC50) to inhibit the growth of Serratia marcescens. It is filed as functional, organism-based. The gist of the method:
as §1

The test system of test [9] is Enterococcus faecalis. The experiment in a line: Concentration (IC50) to inhibit the growth of Streptococcus faecalis. It is filed as functional, organism-based. The gist of the method: as §1
Test [10] deals with Enterococcus faecalis. The experiment in a line: Minimum inhibitory concentration (MIC) to control the growth of Streptococcus faecalis strain PCM 896. It is filed as functional. The gist of the method: as §2
The subject of test [11] is Bacillus subtilis. Nature of the test: Minimum inhibitory concentration (MIC) to control the growth of Bacillus subtilis strain PCM 1949. Type of test: functional. The gist of the method:
as §2

Test [12] deals with Serratia marcescens. Nature of the test: Compound was evaluated for its minimum inhibitory concentration (MIC) to control the growth of Serratia marcescens strain PCM 549. It is filed as functional. The gist of the method:
as §2

Test [13] relates to Bacillus subtilis. The experiment in a line: Compound was evaluated for its minimum inhibitory concentration (MIC) to control the growth of Bacillus subtilis strain PCM 1949. It is filed as functional. The gist of the method: as §2
Test [14] has as its system Staphylococcus aureus. The experiment in a line: Compound was evaluated for its minimum inhibitory concentration (MIC) to control the growth of Staphylococcus aureus strain PCM 2054. Type of test: functional. The gist of the method: as §2
The test system of test [15] is Staphylococcus aureus. The experiment in a line: Compound was evaluated for its concentration (IC50) to inhibit the growth of Staphylococcus aureus. It is filed as functional, organism-based. The gist of the method:
as §1

Test [16] deals with Serratia marcescens. Nature of the test: Minimum inhibitory concentration (MIC) to control the growth of Serratia marcescens strain PCM 549. Type of test: functional. The gist of the method: as §2
Test [17] has as its system Escherichia coli. The experiment in a line: Compound was evaluated for its minimum inhibitory concentration (MIC) to control the growth of Escherichia coli strain PCM 2057. Type of test: functional. The gist of the method: as §2
Test [18] has as its system Serratia marcescens. The experiment in a line: Compound was evaluated for its concentration (IC50) to inhibit the growth of Serratia marcescens. It is filed as functional, organism-based. The gist of the method: as §1

Regarding `CC(C)CC(N)C(=O)NC(C1CC1)P(=O)(O)O` (configuration not stated), the half-maximal inhibitory concentration (IC50) in test [1] is over 512 µg/mL; in test [3], over 512 µg/mL; in [4], over 512 µg/mL; in test [6], 83 µg/mL (≈ 314 µM); in test [8], over 512 µg/mL; in [9] it was over 512 µg/mL. For the same molecule, the MIC in test [2] is over 512 µg/mL; in test [5], over 512 µg/mL; in test [7], 128 µg/mL (≈ 484 µM); in [10], over 512 µg/mL; in test [11] it was over 512 µg/mL; in test [12], over 512 µg/mL.

For the molecule `CC(N)C(=O)NC(Cc1ccccc1)P(=O)(O)O` (configuration not stated), the minimum inhibitory concentration (MIC) in [13], in test [2], in test [5], in test [14], in test [10] and in [12] was over 512 µg/mL in each case. Further, the IC50 in test [1] was 6.8 µg/mL (≈ 25 µM); in test [3], over 512 µg/mL; in [4], over 512 µg/mL; in [8], 14 µg/mL (≈ 51.4 µM); in test [15], 333 µg/mL (≈ 1220 µM); in test [9], over 512 µg/mL.

Regarding `CC(N)C(=O)NC(C1CCC1)P(=O)(O)O` (configuration not stated), the IC50 in [1], in test [3], in [4], in test [6], in test [8] and in [9] was over 512 µg/mL each time. In addition, the MIC in [2], in test [5], in [7], in [16], in test [10] and in [11] was over 512 µg/mL each time.

On to `CC(C)CC(N)C(=O)NC(C(C)C)P(=O)(O)O` (configuration not stated), for which the concentration for half-maximal inhibition (IC50) in test [1] was 179 µg/mL (≈ 672 µM); in test [3], 282 µg/mL (≈ 1060 µM); in test [4], 0.065 µg/mL (≈ 0.244 µM); in test [6], 32 µg/mL (≈ 120 µM); in [8], over 512 µg/mL; in test [9], 410 µg/mL (≈ 1540 µM). For the same molecule, the MIC in test [2] was over 512 µg/mL; in test [5], over 512 µg/mL; in test [7] it was over 512 µg/mL; in [16], over 512 µg/mL; in test [10], over 512 µg/mL; in test [11], 512 µg/mL (≈ 1920 µM).

With `CC(N)C(=O)NC(C)P(=O)(O)O` (configuration not stated), the IC50 in [1] is 512 µg/mL (≈ 2610 µM); in test [3] it was 0.22 µg/mL (≈ 1.12 µM); in test [4], 64 µg/mL (≈ 326 µM); in test [6], 58 µg/mL (≈ 296 µM); in test [8] it was 0.6 µg/mL (≈ 3.06 µM); in test [9] it was 30 µg/mL (≈ 153 µM). Moreover, the MIC in [17] is 8 µg/mL (≈ 40.8 µM); in test [5], over 512 µg/mL; in test [7], over 512 µg/mL; in test [16] it was 64 µg/mL (≈ 326 µM); in test [10], over 512 µg/mL; in [11] it was over 512 µg/mL.

Consider `CC(C)CC(N)C(=O)NC(C1CCC1)P(=O)(O)O` (configuration not stated), for which the IC50 in test [1] is over 512 µg/mL; in test [3], over 512 µg/mL; in [4], over 512 µg/mL; in [18] it was over 512 µg/mL; in [6], over 512 µg/mL; in test [9], 230 µg/mL (≈ 826 µM). Moreover, the MIC in test [2], in [5], in test [7], in test [16], in [10] and in test [11] was over 512 µg/mL each time.

One may read the IC50 as the midpoint of a concentration-inhibition curve. Read a low IC50 as greater potency. By MIC is commonly meant the lowest concentration found to suppress growth. Read a low MIC as inhibition by little substance.
